Reference: publication PMC8026699 (Cancer research, 2021)

Legend:
recombinant human ACSS3 = target: T1, recombinant human ACSS3 (Homo sapiens, UniProt Q9H6R3); assay: TranScreener AMP biochemical assay of ACSS3 activity; conditions: regardless of the substrate (acetate or propionate)
T1 sequence (Q9H6R3 30-686): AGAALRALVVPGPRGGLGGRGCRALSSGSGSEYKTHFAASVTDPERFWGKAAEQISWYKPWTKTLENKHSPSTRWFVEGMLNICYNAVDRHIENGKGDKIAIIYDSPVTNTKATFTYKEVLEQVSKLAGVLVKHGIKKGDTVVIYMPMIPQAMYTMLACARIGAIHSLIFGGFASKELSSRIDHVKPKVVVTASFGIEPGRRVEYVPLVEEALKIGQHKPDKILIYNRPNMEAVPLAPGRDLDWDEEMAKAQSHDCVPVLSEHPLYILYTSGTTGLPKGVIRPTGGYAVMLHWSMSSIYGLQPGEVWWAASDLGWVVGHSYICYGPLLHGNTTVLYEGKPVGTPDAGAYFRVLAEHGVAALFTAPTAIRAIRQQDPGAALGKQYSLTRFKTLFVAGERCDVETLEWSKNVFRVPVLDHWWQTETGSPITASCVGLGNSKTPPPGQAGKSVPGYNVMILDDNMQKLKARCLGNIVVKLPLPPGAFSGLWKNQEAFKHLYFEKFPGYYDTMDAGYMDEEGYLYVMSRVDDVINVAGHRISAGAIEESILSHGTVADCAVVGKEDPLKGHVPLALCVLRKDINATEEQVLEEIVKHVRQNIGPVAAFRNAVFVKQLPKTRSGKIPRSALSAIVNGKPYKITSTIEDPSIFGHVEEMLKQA
How it was run: (§1)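 Test compound was serially diluted in DMSO and added to ACSS1 (2 nM) or ACSS3 (25 nM). Acetate reaction: HEPES pH 7.4 buffer with 140 mM NaCl; final 5 mM acetate, 50 μM ATP, 5 μM CoA. Propionate reaction: HEPES/KCl/CHAPS buffer; final 5 mM propionate, 10 μM ATP, 100 μM CoA. Incubation 120 min, then AMP detected by terbium-antibody/tracer TR-FRET after 30 min. Percent inhibition was set against no-enzyme and DMSO controls.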

Water solubility in PBS = type: physicochemical; conditions: PBS buffer pH 7.4, room temperature
How it was run: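 10 mg test compound in 1 mL PBS pH 7.4, sonicated 30 min, vortexed 30 min at low speed, then left 16–24 h at room temperature. Filtered (0.22 μm) and 10-fold serially diluted in triplicate in ACN:water (1:1). Internal standard added; LC-MS/MS quantitation against a five-standard calibration curve.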

recombinant human ACSS1 = target: T2, recombinant human ACSS1 (Homo sapiens, UniProt Q9NUB1); assay: TranScreener AMP biochemical assay of ACSS1 activity; conditions: regardless of the substrate (acetate or propionate)
T2 sequence (Q9NUB1 38-689): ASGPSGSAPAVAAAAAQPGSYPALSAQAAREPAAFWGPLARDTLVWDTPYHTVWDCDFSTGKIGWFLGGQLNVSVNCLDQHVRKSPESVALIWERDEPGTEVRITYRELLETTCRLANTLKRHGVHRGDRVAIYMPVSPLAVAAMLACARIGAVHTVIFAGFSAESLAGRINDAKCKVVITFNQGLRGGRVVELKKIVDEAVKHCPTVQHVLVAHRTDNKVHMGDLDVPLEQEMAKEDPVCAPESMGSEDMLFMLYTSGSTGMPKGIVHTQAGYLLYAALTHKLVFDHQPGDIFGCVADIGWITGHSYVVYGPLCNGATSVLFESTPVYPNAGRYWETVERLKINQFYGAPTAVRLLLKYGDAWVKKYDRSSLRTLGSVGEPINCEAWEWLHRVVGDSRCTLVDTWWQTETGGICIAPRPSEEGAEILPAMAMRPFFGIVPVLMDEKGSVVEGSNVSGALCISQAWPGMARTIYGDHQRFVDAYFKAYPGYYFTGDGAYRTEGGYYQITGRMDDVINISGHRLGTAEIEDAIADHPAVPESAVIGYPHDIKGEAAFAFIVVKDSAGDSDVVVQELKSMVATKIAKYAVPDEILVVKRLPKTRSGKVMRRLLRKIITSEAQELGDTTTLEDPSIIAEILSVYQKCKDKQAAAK
How it was run: as §1

SKBr3 cells = assay: ERK phosphorylation immunoblot in SKBr3 cells; type: cell-based, human
BT474 cells = assay: ERK phosphorylation immunoblot in BT474 cells; type: cell-based, human
MDA-MB-468 cells = assay: ERK phosphorylation immunoblot in MDA-MB-468 cells; type: cell-based, human

Structure (SMILES)	inhibitory activity towards ACSS3 (recombinant human ACSS3)	aqueous solubility (Water solubility in PBS)	inhibitory activity towards ACSS1 (recombinant human ACSS1)	phosphorylation of ERK (SKBr3 cells)	phosphorylation of ERK (BT474 cells)	phosphorylation of ERK (MDA-MB-468 cells)
COCCNC(=O)Nc1ccc2nc(-c3cccs3)c(-c3cccs3)nc2c1 [VY-3-249, 1-(2,3-di(thiophen-2-yl)quinoxalin-6-yl)-3-(2-methoxyethyl)urea, reference compound]	neither VY-3-249 nor VY-3-135 displayed any inhibitory activity	poorly soluble	neither VY-3-249 nor VY-3-135 displayed any inhibitory activity			
CS(=O)(=O)CCNCc1ccc(-c2ccc3ncnc(Nc4ccc(OCc5cccc(F)c5)c(Cl)c4)c3c2)o1 [lapatinib]				decreases phosphorylation of ERK	decreases phosphorylation of ERK	decreases phosphorylation of ERK
